This sample holds only a part of the variants without activity.

B1: tRNA (parent)
chain: GUUCCGUUGGCGUAAUGGUAACGCGUCUCCCUCCUAAGGAGAAGACUGCGGGUUCGAGUCCCGUACGGAACG

The variants in the series derive from B1. The experiment in a line: yeast fitness relative to wild type (ratio to wild type); higher = fitter; tRNA-Arg(CCU), competitive growth, 37 C, YPD. The essentials: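 Start and end populations of a pooled competition were compared by 100-nucleotide paired-end sequencing of gene amplicons. The Saccharomyces cerevisiae strains carried tRNA-Arg(CCU) gene variants at the native genomic locus, synthesised with a 3% per-site mutation rate at 69 sites, and competed in YPD at 37°C for 24 hours in six parallel replicates. Darwinian fitness relative to wild type was based on the change in genotype frequencies. Genotypes required ≥ 100 starting reads, and estimates < 0.5 were set to 0.5.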
Regarding GUUCCGUGGGCGUAAUGGUAACGCGUCUCCCUCCCAAGGAGAAGACUGCGGGUUCGCGUCCCGUACGGAACG, the yeast fitness was no more than 0.5.

With GUUCCGUGGGCGUAAUGGUAACGCGUCUCCCUCCUAAGGAGAAGACUGCGGGUUCGAGUCCUGAACCGAACG, the yeast fitness stood at 0.603. As for GUUCCGUUAGCGUCAUGGUAACGCGUCUCCCUCCUAACGAGAAGACUGCGGGUUCGAGUCCCGUACGAAACG, the yeast fitness is no more than 0.5. In the case of GUUCCGUUAGCGUCAUGGUAACGCGUCUCCCUCCUAAGGAGAAGACUGCGGGUUUGAGUCCCGUACGGAACG, the yeast fitness was no more than 0.5. To GUUCCGUGGGCGUAAUGGUAACGCGUCUCCCUCCUAAGGACAAGACUGCGGGUUCGAGUCCCGUACGGAACG belongs 0.657; to GUUCCGUGGGCGUAAUGGUAACGCGUCUCCCUCCUAAGGAAAAGACUGCGGGUUCGAGUCCCGUACGGAACG, 0.642; to GUUCCGUUAGCGUAAUGGUUACGCGUCUCCCUCGUAAGGAGUAGACUGCGGGUUCGAGUCCCGUACGCAACG, no more than 0.5.

GUUCCGUUAGCGUUAUGGUAACGCGUCUGCCUCAUAAGGAGAAGACUGCGGGUACGAGUCCCGUACGGAACG: the yeast fitness is no more than 0.5. To GUUCCGUGGGCGUAAUGGUAACGCGACUCCCUCCUAAGGGGACGACUGCGGGUUGGAGUACCGUACGGAACG belongs no more than 0.5; to GUUCCGUGGGCGUAAUGGUAACGCGUCUCCCUCCUAAGGAGAAGAAUGCGGGUUAGAGUCCCGUACGGAACG, no more than 0.5; to GUUCCGUGGGCGUAAUGGUAACGCGUCUCCCUCCUAAGGAGAAGACUGCGGGUUCGAGUGACGUACGGAACG, 0.597. Regarding GUUCCGUUAGCGUCAUGGUAAGGCGUCUCCCUCCUAAGGAGAAGCCUGCGCGUUCGAGUCCCGCACGGAACG, the yeast fitness was no more than 0.5. For the variant GUUCCGUGGCCGUAAUGGUGACGCGUCUCCCUCCUAAGGAGAAGACUGCGGGUUUGAGUCCCGUACGGAACG, the yeast fitness was no more than 0.5. To GUUCCGUGGGCGUAAUGGUAACGCGACUCCCUCCUAAGGAGAAGACUGCGGAUUCGAGUCCCGUACGGAACG belongs 0.59.

With GUUCCGUUAGCGUAGUGGUAACGCGUCUCCCUCCUAAGGAGAGGACUGGGGGGUCGAGUCCCGUACGGAACG, the yeast fitness came to 0.553.

Turning to GUUCCGUGGGCGUAAUGGUAACGCGUCUCCCUCCUAAAGAGAAGACUGCGGGUUCGAGUCCCGUACGUAACG, the yeast fitness was no more than 0.5.

Regarding GUUCCGUUAGCGUAUUGGUGACGCGUCUCCCUCCUAAGGAGAACACUGCGGGUUCGAGUCUCGUACGGAACG, the yeast fitness is no more than 0.5. To GUUCCGUUAGCGUAAUGGUUAGGCGUCUCCCUCCUAAGGAGAAGACUGCGGGUUCGAGUCCCGUACGGAACG belongs 0.53. To GUUCCGUUAGCGUCAUGGUAACGCGUCUCCCACCUAAGGAGAAGACUGCGGGUUCGAGUCCCGUACGGAGCG belongs no more than 0.5; to GUUCCGUGGGCGUAAUGGUAACGCGUCUCCCUCCUAAGGAGAAGACUGCGGAUUCGAGUCCCGUACCGAACG, 0.521. To GUUCCGUGGGCAUAAUGGUAACGCGUCUCCCUCCUAAGGAGAAGACUGCCGCUUUGAGUCCUGUACGGACCG belongs no more than 0.5; to GUUCCGUUAGCGUGAUGGUAAUGCGUCUCCAUCUUCAGGAGAAGCCUGCGGGUUCGAGUCUCGAACGGAACG, 0.546; to GUUCCGUGGGCGUAAUGGUAACGCGUCUCCCCCCUAAGGAGAAGACUGCGGGUUCGAGUCCCGUAUGGAACG, no more than 0.5. As for GUUCCGUGGGCGUAAUAGUAACGCGUCUCCCUCCUAAGGAGAAGACUGCGGGUUCGAGUCCCGUACGGACCG, the yeast fitness was no more than 0.5. To GUUCCGUUAGCGUGAUGGUAACGCGUCUUCCACCUAAGGAGAUGACUGCGGGUUCGAGUCCCGUACGGAACG belongs no more than 0.5; to GUUCCGUUAGCGUAAUGGUGACGCGUCUCCCUCCUAAGGCGUCGACUACGGGUUCGAGUCCCGUACGGAACG, no more than 0.5. Turning to GUUCCGUGGCCGUAAUGGUGACGCGUCUCCCUCCUAAGGAGAAGACUGCGGGUUCGAGCCCCGUACAGAACG, the yeast fitness was no more than 0.5. To GUUCCGUGCGCGUAAUGGUAACGCGUCUCCCUCCUAAGGAGAAGACUGCGGGUGCGAGUCCCGUACGGAACG belongs no more than 0.5; to GUUCCGUGGCCGUAAUGGUGACGCGUCUCCCUCCUAAGGAGAAGACUGCGGGUUCGAGUCCCGUACGGAACG, no more than 0.5. To GUUCCGUGGGCGUAAUGGUAACGCGUCUCCCUCCUAAGGAGAAGACUGCGGGUUAGAGUCCCGUAUGGAACG belongs no more than 0.5. As for GUUCCGUUAGCGUUAUGGUAACGCGUCUCCCUCCUAAGGAGAAGACUCCGGGUUCGAGUCCCGUACGGAACG, the yeast fitness is no more than 0.5. To GUUCCGUGGGCGAAAUGGUAACGCGUCUCCCUCCUAAGGAGAGGACUGCGGGAUCGAGUCCCGUACGAAACG belongs no more than 0.5; to GUUCCGUGGGCGUAAUGGUAACGCGUCUCCCUCCUAAGGAGAAGAGUGCGGAUUCGAGUCCCGUACGGAACG, no more than 0.5; to GUUCCGUUAGCGUGAUGGUAACACGUCUCCCUCCUAAGGACAAGACUGCGCGUUCGAGUCCCGUACGGAACG, no more than 0.5.

GUUCCGUGGGCGUAAUGGUAACGCGUCUCCCUCCUAAGGAGAAGACUGCGGGUUUGAGUCCCGUACGGAACG: the yeast fitness is 0.569. To GUUCCGUGGGCGUAAUGGUAACGCGUCUCCCUCCAAAGGAGAAGACUGCGGGUUCGAGUCCCGUACGGAUCG belongs no more than 0.5. To GUUCCGUGGGCGUAAUAGUAACGCGUCUCCCUCCUAAGGAGAAGACUCCGGGUUCGAGUCCCGUACGGAACG belongs no more than 0.5; to GUUCCGUUAGCGUAAUGGUGACGCGUCUCCCUCCUAAGGAGAAGACUGCGGGUUCGAGACCCGUAGGGAACG, no more than 0.5.

Values taken from the RNAGym collection of RNA variant scans (doi:10.1126/science.aae0568).
